Assay results from ChEMBL document CHEMBL1124002, “Antiallergy agents. 1. Substituted 1,8-naphthyridin-2(1H)-ones as inhibitors of SRS-A release” (J Med Chem, 1988).

How the values were obtained:
Assay type in all cases: functional
Cavia porcellus [1] = species: Cavia porcellus; assay: Percent inhibition of SRS-A release in vitro at a dose of 10 uM in guinea pig
Procedure, shortened: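 Male Hartley guinea pigs were sensitized with ovalbumin (5 mg ip + 5 mg sc on day 1, 5 mg ip on day 4). About 400 mg chopped lung was preincubated with compound for 12 min at 37 °C in Tyrode's with 10 mM cysteine, then challenged with 20 μg/mL ovalbumin (final) for 0.25 h. SRS-A in ethanol-extracted supernatant was bioassayed on mepyramine-treated ileum against a rat SRS-A standard. Results are % inhibition versus vehicle, from 3-4 lungs.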

Cavia porcellus [2] = assay: Percent inhibition of bronchospasm in vivo at a dose of 25 mg/kg in guinea pig; conditions: Bronchiole
Procedure, shortened: (§1)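 Guinea pigs were sensitized with ovalbumin and used 3-4 weeks later. They were fasted and anesthetized with dialurethane ip. Compounds were given orally 2 h before challenge. Propranolol 1 mg/kg, indomethacin 5 mg/kg and mepyramine 2 mg/kg were given iv 15 min before a 0.5 min aerosol of 0.5% ovalbumin through the tracheal cannula. The rise in inflation pressure measured bronchoconstriction. Results are % inhibition, 4-5 animals per group.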

Cavia porcellus [3] = assay: Percent inhibition of bronchospasm in vivo at a dose of 12.5 mg/kg in guinea pig; conditions: Bronchiole; procedure, shortened: as §1

Compound: C=CCc1c(O)c2cccnc2n(-c2cccc(OC)c2)c1=O
- inhibition at 10 µM (Cavia porcellus [1]): 56%
- inhibition in vivo at 25 mg/kg (Cavia porcellus [2]): 46%

Compound: CCCCc1c(O)c2cc(O)cnc2n(-c2ccccc2)c1=O
- inhibition at 10 µM (Cavia porcellus [1]): 69%
- inhibition in vivo at 25 mg/kg (Cavia porcellus [2]): 0%

Compound: CC(=O)CCc1c(O)c2cccnc2n(-c2ccccc2)c1=O
- inhibition at 10 µM (Cavia porcellus [1]): 36%

Compound: CCCCc1c(O)c2cccnc2n(-c2ccccc2SC)c1=O
- inhibition at 10 µM (Cavia porcellus [1]): 32%

Compound: C=CCOc1c(CCCC)c(=O)n(-c2ccccc2)c2ncccc12
- inhibition at 10 µM (Cavia porcellus [1]): 0%

Compound: CC1(CCc2c(O)c3cccnc3n(-c3ccccc3)c2=O)OCCO1
- inhibition at 10 µM (Cavia porcellus [1]): 52%
- inhibition in vivo at 25 mg/kg (Cavia porcellus [2]): 0%

Compound: CCCCc1c(O)c2cccnc2n(-c2cc(OC)c(OC)c(OC)c2)c1=O
- inhibition at 10 µM (Cavia porcellus [1]): 22%

Compound: C#CCOc1c(CCCC)c(=O)n(-c2ccccc2)c2ncccc12
- inhibition at 10 µM (Cavia porcellus [1]): 0%

Compound: CCCCCCCCc1c(O)c2cccnc2n(-c2ccccc2)c1=O
- inhibition at 10 µM (Cavia porcellus [1]): 51%
- inhibition in vivo at 25 mg/kg (Cavia porcellus [2]): 0%

Compound: CCCCc1c(O)c2ccncc2n(-c2ccccc2)c1=O
- inhibition at 10 µM (Cavia porcellus [1]): 0%

Compound: CCCCc1c(O)c2cccnc2n(-c2ccc(F)cc2)c1=O
- inhibition at 10 µM (Cavia porcellus [1]): 95%
- inhibition in vivo at 12.5 mg/kg (Cavia porcellus [3]): 0%

Compound: CCCCc1c(OC(C)=O)c2cccnc2n(-c2ccc(OC(C)=O)c(C(=O)O)c2)c1=O
- inhibition at 10 µM (Cavia porcellus [1]): 17%

Compound: C=CCc1c(OC(C)=O)c2cc(OC)cnc2n(-c2ccccc2)c1=O
- inhibition at 10 µM (Cavia porcellus [1]): 0%

Compound: CCCCOc1ccc(-n2c(=O)c(CCCC)c(O)c3cccnc32)cc1
- inhibition at 10 µM (Cavia porcellus [1]): 17%

Compound: CCCCc1c(O)c2cccnc2n(-c2c(C)cccc2C)c1=O
- inhibition at 10 µM (Cavia porcellus [1]): 0%

Compound: CCCCc1c(OCCO)c2cccnc2n(-c2ccccc2)c1=O
- inhibition at 10 µM (Cavia porcellus [1]): 86%
- inhibition in vivo at 25 mg/kg (Cavia porcellus [2]): 64%

Compound: CCCCc1c(O)c2cc3c(nc2n(-c2ccccc2)c1=O)CCC3
- inhibition at 10 µM (Cavia porcellus [1]): 22%

Compound: CCCCc1c(OC(C)=O)c2cccnc2n(-c2ccc(S(C)(=O)=O)cc2)c1=O
- inhibition at 10 µM (Cavia porcellus [1]): 26%

Compound: CCCCc1c(O)c2cccnc2n(-c2ccc3c(c2)CCC3)c1=O
- inhibition at 10 µM (Cavia porcellus [1]): 55%
- inhibition in vivo at 25 mg/kg (Cavia porcellus [2]): 1%

Compound: Cc1c(O)c2cccnc2n(-c2ccccc2)c1=O
- inhibition at 10 µM (Cavia porcellus [1]): 52%
- inhibition in vivo at 25 mg/kg (Cavia porcellus [2]): 33%

Compound: CC(=O)Oc1c(CCC2CCCCN2C)c(=O)n(-c2ccccc2)c2ncccc12 (stereo not drawn)
- inhibition at 10 µM (Cavia porcellus [1]): 19%

Compound: CCCCc1c(OC(C)=O)c2cccnc2n(-c2ccc(OC)cc2)c1=O
- inhibition at 10 µM (Cavia porcellus [1]): 64%
- inhibition in vivo at 25 mg/kg (Cavia porcellus [2]): 32%

Compound: CCCCc1c(O)c2ccc(C)nc2n(-c2ccccc2)c1=O
- inhibition at 10 µM (Cavia porcellus [1]): 21%

Compound: O=c1c(CCCCc2ccccc2)c(O)c2cccnc2n1-c1ccccc1
- inhibition at 10 µM (Cavia porcellus [1]): 9%

Compound: CCCCc1c(O)c2cc(OC)cnc2n(-c2ccccc2)c1=O
- inhibition at 10 µM (Cavia porcellus [1]): 3%

Compound: CC(C)=CCc1c(O)c2nccnc2n(-c2ccccc2)c1=O
- inhibition at 10 µM (Cavia porcellus [1]): 69%
- inhibition in vivo at 25 mg/kg (Cavia porcellus [2]): 10%

Compound: CCCCc1c(OC(C)=O)c2cccnc2n(-c2cccc(S(C)(=O)=O)c2)c1=O
- inhibition at 10 µM (Cavia porcellus [1]): 20%

Compound: C=CCc1c(OC(C)=O)c2cccnc2n(-c2ccc(OC)cc2)c1=O
- inhibition at 10 µM (Cavia porcellus [1]): 52%
- inhibition in vivo at 25 mg/kg (Cavia porcellus [2]): 42%

Compound: C=CCc1c(OC(C)=O)c2cccnc2n(-c2cccc(C(F)(F)F)c2)c1=O
- inhibition at 10 µM (Cavia porcellus [1]): 65%

Compound: CCCCc1c(OC(C)=O)c2cccnc2n(-c2ccc([S+](C)[O-])cc2)c1=O (stereo not drawn)
- inhibition at 10 µM (Cavia porcellus [1]): 11%

Compound: O=c1cc(O)c2cccnc2n1-c1ccccc1
- inhibition at 10 µM (Cavia porcellus [1]): 0%

Compound: CCCCc1c(O)c2cccnc2n(-c2ccc(C(C)O)cc2)c1=O (stereo not drawn)
- inhibition at 10 µM (Cavia porcellus [1]): 48%

Compound: CCCCc1c(OCCOCC)c2cccnc2n(-c2ccccc2)c1=O
- inhibition at 10 µM (Cavia porcellus [1]): 0%

Compound: CCCCCCn1c(=O)c(CCCC)c(O)c2cccnc21
- inhibition at 10 µM (Cavia porcellus [1]): 63%
- inhibition in vivo at 25 mg/kg (Cavia porcellus [2]): 15%

Compound: CCCCc1c(O)c2cccnc2n(-c2ccc(O)c(C(=O)O)c2)c1=O
- inhibition at 10 µM (Cavia porcellus [1]): 0%

Compound: CCCCc1c(O)c2cccnc2n(-c2ccc(OC)cc2)c1=O
- inhibition at 10 µM (Cavia porcellus [1]): 87%
- inhibition in vivo at 25 mg/kg (Cavia porcellus [2]): 51%

Compound: CCCCc1c(O)c2cncnc2n(-c2ccccc2)c1=O
- inhibition at 10 µM (Cavia porcellus [1]): 9%

Compound: CCCCc1c(O)c2cccnc2n(-c2ccc(OC)c(OC)c2)c1=O
- inhibition at 10 µM (Cavia porcellus [1]): 57%
- inhibition in vivo at 25 mg/kg (Cavia porcellus [2]): 0%

Compound: CC(O)CCc1c(O)c2cccnc2n(-c2ccccc2)c1=O (stereo not drawn)
- inhibition at 10 µM (Cavia porcellus [1]): 53%
- inhibition in vivo at 25 mg/kg (Cavia porcellus [2]): 32%

Compound: CCCCc1c(O)c2c(n(-c3ccccc3)c1=O)NCCC2
- inhibition at 10 µM (Cavia porcellus [1]): 51%
- inhibition in vivo at 25 mg/kg (Cavia porcellus [2]): 17%

Compound: CCCCc1c(O)c2cnccc2n(-c2ccccc2)c1=O
- inhibition at 10 µM (Cavia porcellus [1]): 0%

Compound: CCCCc1c(OCC)c2cccnc2n(-c2ccccc2)c1=O
- inhibition at 10 µM (Cavia porcellus [1]): 0%

Compound: CCCCc1c(OCC2COC(C)(C)O2)c2cccnc2n(-c2ccccc2)c1=O (stereo not drawn)
- inhibition at 10 µM (Cavia porcellus [1]): 0%

Compound: CCCCc1c(O)c2cccnc2n(Cc2ccccc2)c1=O
- inhibition at 10 µM (Cavia porcellus [1]): 0%

Compound: O=c1c(CC2CCCCC2)c(O)c2cccnc2n1-c1ccccc1
- inhibition at 10 µM (Cavia porcellus [1]): 30%

Compound: CCCCc1c(O)c2cccnc2n(-c2ccccc2C)c1=O
- inhibition at 10 µM (Cavia porcellus [1]): 55%
- inhibition in vivo at 25 mg/kg (Cavia porcellus [2]): 9%

Compound: CCCCc1c(OCCCO)c2cccnc2n(-c2ccccc2)c1=O
- inhibition at 10 µM (Cavia porcellus [1]): 7%

Compound: CCCCCc1c(O)c2cccnc2n(-c2ccccc2)c1=O
- inhibition at 10 µM (Cavia porcellus [1]): 49%
- inhibition in vivo at 25 mg/kg (Cavia porcellus [2]): 42%

Compound: O=c1c(C2CCCCC2)c(O)c2cccnc2n1-c1ccccc1
- inhibition at 10 µM (Cavia porcellus [1]): 66%
- inhibition in vivo at 25 mg/kg (Cavia porcellus [2]): 45%

Compound: CCCCc1c(O)c2ccccc2n(-c2ccncc2)c1=O
- inhibition at 10 µM (Cavia porcellus [1]): 31%

Compound: CCCCc1c(O)c2cccnc2n(-c2ccc(OCc3ccccc3)cc2)c1=O
- inhibition at 10 µM (Cavia porcellus [1]): 50%
- inhibition in vivo at 25 mg/kg (Cavia porcellus [2]): 0%

Compound: CCCCc1c(O)c2cccnc2n(-c2ccc(SC)cc2)c1=O
- inhibition at 10 µM (Cavia porcellus [1]): 86%
- inhibition in vivo at 25 mg/kg (Cavia porcellus [2]): 8%

Compound: C=CCc1c(O)c2cccnc2n(-c2ccc(OC)cc2)c1=O
- inhibition at 10 µM (Cavia porcellus [1]): 3%

Compound: CC(C)=CCc1c(O)c2cccnc2n(-c2ccccc2)c1=O
- inhibition at 10 µM (Cavia porcellus [1]): 45%

Compound: CCCCc1c(O)c2cc3c(nc2n(-c2ccccc2)c1=O)CCCC3
- inhibition at 10 µM (Cavia porcellus [1]): 38%

Compound: CCCCc1c(OC(C)=O)c2cccnc2n(-c2cccc(SC)c2)c1=O
- inhibition at 10 µM (Cavia porcellus [1]): 57%
- inhibition in vivo at 25 mg/kg (Cavia porcellus [2]): 27%

Compound: CCCCc1ccc(-n2c(=O)c(CCCC)c(O)c3cccnc32)cc1
- inhibition at 10 µM (Cavia porcellus [1]): 50%
- inhibition in vivo at 25 mg/kg (Cavia porcellus [2]): 13%

Compound: CCCCc1c(OCC(O)CO)c2cccnc2n(-c2ccccc2)c1=O (stereo not drawn)
- inhibition at 10 µM (Cavia porcellus [1]): 0%

Compound: CCCCc1c(O)c2cccnc2n(-c2cccc(Cl)c2C)c1=O
- inhibition at 10 µM (Cavia porcellus [1]): 5%

Compound: O=c1c(-c2ccccc2)c(O)c2cccnc2n1-c1ccccc1
- inhibition at 10 µM (Cavia porcellus [1]): 48%

Compound: CCCCc1c(OC(C)=O)c2cccnc2n(-c2cccc([S+](C)[O-])c2)c1=O (stereo not drawn)
- inhibition at 10 µM (Cavia porcellus [1]): 28%

Compound: C=CCc1c(O)c2cccnc2n(-c2cccc(C(F)(F)F)c2)c1=O
- inhibition at 10 µM (Cavia porcellus [1]): 50%
- inhibition in vivo at 25 mg/kg (Cavia porcellus [2]): 0%

Compound: CCCCc1c(O)c2ncccc2n(-c2ccccc2)c1=O
- inhibition at 10 µM (Cavia porcellus [1]): 43%

Compound: CCCCc1c(O)c2cccnc2n(-c2ccc(C(C)=O)cc2)c1=O
- inhibition at 10 µM (Cavia porcellus [1]): 37%

Compound: CCCCc1c(O)c2cc(Br)cnc2n(-c2ccccc2)c1=O
- inhibition at 10 µM (Cavia porcellus [1]): 73%
- inhibition in vivo at 25 mg/kg (Cavia porcellus [2]): 5%

Compound: CCCCc1c(O)c2cccnc2n(CCN(C)C)c1=O
- inhibition at 10 µM (Cavia porcellus [1]): 0%

Compound: CCCCc1c(O)c2cccnc2n(-c2ccc(Oc3ccccc3)cc2)c1=O
- inhibition at 10 µM (Cavia porcellus [1]): 54%
- inhibition in vivo at 25 mg/kg (Cavia porcellus [2]): 0%

Compound: CCCCc1c(O)nc2ncccc2c1O
- inhibition at 10 µM (Cavia porcellus [1]): 15%

Compound: C=CCCCCCCCc1c(OC(C)=O)c2cccnc2n(-c2ccccc2)c1=O
- inhibition at 10 µM (Cavia porcellus [1]): 15%

Compound: CCCCc1c(OC(C)=O)c2cccnc2n(-c2ccc(SC)cc2)c1=O
- inhibition at 10 µM (Cavia porcellus [1]): 38%

Compound: CCCCc1c(O)c2cc3ccccc3nc2n(-c2ccccc2)c1=O
- inhibition at 10 µM (Cavia porcellus [1]): 0%

Compound: C=CCc1c(OC(C)=O)c2cccnc2n(-c2ccccc2OC)c1=O
- inhibition at 10 µM (Cavia porcellus [1]): 35%

Compound: CCCCc1c(O)c2cccnc2n(-c2ccc(F)cc2F)c1=O
- inhibition at 10 µM (Cavia porcellus [1]): 27%

Compound: CCCCc1c(O)c2cccnc2n(-c2ccc(O)cc2)c1=O
- inhibition at 10 µM (Cavia porcellus [1]): 44%

Compound: CCCCc1c(O)c2cccnc2n(-c2cccc(SC)c2)c1=O
- inhibition at 10 µM (Cavia porcellus [1]): 62%
- inhibition in vivo at 25 mg/kg (Cavia porcellus [2]): 55%

Compound: CCCCc1c(OCCCN(C)C)c2cccnc2n(-c2ccccc2)c1=O
- inhibition at 10 µM (Cavia porcellus [1]): 0%
- inhibition in vivo at 25 mg/kg (Cavia porcellus [2]): 13%

Compound: CCCCc1c(O)c2cccnc2n(-c2cccnc2)c1=O
- inhibition at 10 µM (Cavia porcellus [1]): 33%

Compound: CCCCc1c(O)c2nccnc2n(-c2ccccc2)c1=O
- inhibition at 10 µM (Cavia porcellus [1]): 75%
- inhibition in vivo at 25 mg/kg (Cavia porcellus [2]): 36%

Compound: CCCCc1c(=O)c2cccnc2n2c1oc1ccccc12
- inhibition at 10 µM (Cavia porcellus [1]): 14%
